Results as given in ChEMBL document CHEMBL2331444, “Design, development and evaluation of novel dual PPARδ/PPARγ agonists” (Bioorg Med Chem Lett, 2013).
Activity calls are given as the source filed them. No cut-off for these calls is given here.

Columns and labels:
Type in all cases: cell-based
[1] = target: T1, Peroxisome proliferator-activated receptor gamma (Mus musculus) (UniProt P37238); assay: Agonist activity at PPARgamma in mouse 3T3L1 cells assessed as downregulation of DGAT mRNA level at 10 uM after 6 days […] relative to control; conditions: 3T3-L1
T1 sequence (whole entry): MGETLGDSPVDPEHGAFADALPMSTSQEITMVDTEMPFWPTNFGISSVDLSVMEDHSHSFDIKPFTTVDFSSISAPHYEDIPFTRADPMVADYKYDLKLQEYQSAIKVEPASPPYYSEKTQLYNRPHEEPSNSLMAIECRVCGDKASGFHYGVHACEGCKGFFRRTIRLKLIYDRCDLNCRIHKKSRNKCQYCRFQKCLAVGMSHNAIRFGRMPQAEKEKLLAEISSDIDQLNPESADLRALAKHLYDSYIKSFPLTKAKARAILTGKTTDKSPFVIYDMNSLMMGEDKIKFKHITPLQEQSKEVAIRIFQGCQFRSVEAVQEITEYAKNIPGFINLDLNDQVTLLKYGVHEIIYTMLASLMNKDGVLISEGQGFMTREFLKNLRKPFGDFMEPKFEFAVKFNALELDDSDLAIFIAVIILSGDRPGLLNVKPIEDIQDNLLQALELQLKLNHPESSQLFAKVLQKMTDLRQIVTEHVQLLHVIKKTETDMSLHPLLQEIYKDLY

[2] = target: T2, Peroxisome proliferator-activated receptor gamma (Homo sapiens) (UniProt P37231); assay: Transactivation of PPARgamma (unknown origin) expressed in HEK293 cells co-transfected with AP2-PPRE by luciferase reporter gene assay
T2 sequence (whole entry): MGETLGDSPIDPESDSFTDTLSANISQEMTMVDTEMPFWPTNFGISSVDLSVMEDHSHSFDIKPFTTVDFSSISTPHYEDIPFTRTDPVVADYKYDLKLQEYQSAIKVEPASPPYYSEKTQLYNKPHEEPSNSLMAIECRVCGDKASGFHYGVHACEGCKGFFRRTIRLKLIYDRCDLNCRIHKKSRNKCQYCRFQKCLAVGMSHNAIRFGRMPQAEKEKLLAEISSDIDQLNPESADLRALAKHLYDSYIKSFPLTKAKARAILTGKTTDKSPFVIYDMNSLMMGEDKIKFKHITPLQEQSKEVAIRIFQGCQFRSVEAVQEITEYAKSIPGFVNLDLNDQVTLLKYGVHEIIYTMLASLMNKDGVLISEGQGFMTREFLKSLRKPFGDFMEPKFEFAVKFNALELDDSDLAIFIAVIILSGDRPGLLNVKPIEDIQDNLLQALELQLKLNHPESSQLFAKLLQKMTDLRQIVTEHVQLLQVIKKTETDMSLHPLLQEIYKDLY
Method in brief: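 PPRE reporter plasmid (AP2 promoter element) transiently co-transfected into HEK-293 cells with RXR, PPARγ and β-galactosidase vectors using Lipofectamine 2000. Cells were treated across a dose–response series, plotted on a log(μM) axis from about −2 to 2. Luciferase was read as relative light units on a luminometer and normalised to β-galactosidase activity measured with ONPG.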

[3] = target: T1, Peroxisome proliferator-activated receptor gamma (Mus musculus); assay: Agonist activity at PPARgamma in mouse 3T3L1 cells assessed as downregulation of FABP mRNA level at 10 uM after 6 days […] relative to control; conditions: 3T3-L1
[4] = target: T3, Peroxisome proliferator-activated receptor delta (Mus musculus) (UniProt P35396); assay: Agonist activity at PPARdelta in mouse 3T3L1 cells assessed as upregulation of PDK4 mRNA level at 10 uM after 6 days […] relative to control; conditions: 3T3-L1
T3 sequence (whole entry): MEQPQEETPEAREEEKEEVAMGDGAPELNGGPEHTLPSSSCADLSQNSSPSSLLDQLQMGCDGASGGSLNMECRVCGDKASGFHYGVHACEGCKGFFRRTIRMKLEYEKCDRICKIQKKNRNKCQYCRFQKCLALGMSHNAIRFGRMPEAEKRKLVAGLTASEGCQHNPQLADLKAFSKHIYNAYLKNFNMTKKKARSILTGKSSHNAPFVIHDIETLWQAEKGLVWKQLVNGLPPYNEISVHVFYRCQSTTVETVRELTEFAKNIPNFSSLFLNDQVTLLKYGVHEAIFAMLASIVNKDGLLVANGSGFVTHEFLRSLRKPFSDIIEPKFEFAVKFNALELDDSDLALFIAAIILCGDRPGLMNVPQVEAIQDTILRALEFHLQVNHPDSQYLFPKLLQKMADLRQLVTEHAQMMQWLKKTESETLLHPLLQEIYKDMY

[5] = target: T1, Peroxisome proliferator-activated receptor gamma (Mus musculus); assay: Agonist activity at PPARgamma in mouse 3T3L1 cells assessed as upregulation of HSL mRNA level at 10 uM after 6 days […] relative to control; conditions: 3T3-L1
[6] = target: T1, Peroxisome proliferator-activated receptor gamma (Mus musculus); assay: Agonist activity at PPARgamma in mouse 3T3L1 cells assessed as upregulation of ADPN mRNA level at 10 uM after 6 days […] relative to control; conditions: 3T3-L1
[7] = target: T1, Peroxisome proliferator-activated receptor gamma (Mus musculus); assay: Agonist activity at PPARgamma in mouse 3T3L1 cells assessed as downregulation of FATP mRNA level at 10 uM after 6 days […] relative to control; conditions: 3T3-L1
[8] = target: T1, Peroxisome proliferator-activated receptor gamma (Mus musculus); assay: Agonist activity at PPARgamma in mouse 3T3L1 cells assessed as upregulation of ATGL mRNA level at 10 uM after 6 days […] relative to control; conditions: 3T3-L1
[9] = target: T1, Peroxisome proliferator-activated receptor gamma (Mus musculus); assay: Agonist activity at PPARgamma in mouse 3T3L1 cells assessed as upregulation of MCAD mRNA level at 10 uM after 6 days […] relative to control; conditions: 3T3-L1
[10] = target: T1, Peroxisome proliferator-activated receptor gamma (Mus musculus); assay: Agonist activity at PPARgamma in mouse 3T3L1 cells assessed as downregulation of CD36 mRNA level at 10 uM after 6 days […] relative to control; conditions: 3T3-L1

Activity [1]: Active
Activity [2]: Active
Activity [3]: Active
Activity [4]: Active
Activity [5]: Active
Activity [6]: Active
Activity [7]: Active
Activity [8]: Active
Activity [9]: Active
Activity [10]: Active
Structure (SMILES): Cc1ccc(CNCCCN(Cc2ccc(C(=O)O)cc2)Cc2cc(C(F)(F)F)cc(C(F)(F)F)c2)cc1
